# Screening data deposited in PubChem BioAssay by Sanford-Burnham Center for Chemical Genomics.
# STEP inh – inhibitors of human striatal-enriched phosphatase STEP | recombinant STEP, OMFP fluorogenic substrate, fluorescence | AID 588621 | actives 0.25% (n = 360,000) | P54829 | inhibition, % at 20 µM;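 active = inhibition at 20 µM, scaled per plate between control wells, above about 37%, limit read from the data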
# Target sequence (P54829 whole entry, looked up): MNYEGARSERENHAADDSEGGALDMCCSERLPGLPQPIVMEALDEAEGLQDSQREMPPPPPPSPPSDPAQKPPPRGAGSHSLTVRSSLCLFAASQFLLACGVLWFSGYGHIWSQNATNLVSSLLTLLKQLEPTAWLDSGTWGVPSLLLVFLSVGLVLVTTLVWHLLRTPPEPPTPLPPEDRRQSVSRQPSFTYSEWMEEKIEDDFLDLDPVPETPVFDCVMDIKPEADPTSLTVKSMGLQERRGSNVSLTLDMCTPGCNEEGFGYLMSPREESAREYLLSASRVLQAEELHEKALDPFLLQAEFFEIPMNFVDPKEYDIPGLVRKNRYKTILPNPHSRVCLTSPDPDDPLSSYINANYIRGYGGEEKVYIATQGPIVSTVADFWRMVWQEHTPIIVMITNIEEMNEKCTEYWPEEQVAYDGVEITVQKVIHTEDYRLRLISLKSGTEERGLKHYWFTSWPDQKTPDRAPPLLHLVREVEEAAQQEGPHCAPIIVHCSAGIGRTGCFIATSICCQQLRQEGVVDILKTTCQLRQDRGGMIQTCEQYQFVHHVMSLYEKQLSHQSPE
#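 Material: STEP (striatal-enriched tyrosine phosphatase) enzyme, cell-free | Medium: 50 mM Bis-Tris pH 6.0 with 2.5 mM DTT and 0.005% Tween 20 | Read-out: Percent inhibition scaled to no-enzyme and uninhibited-enzyme controls, plate-pattern corrected | Signal: Fluorescence read at 480 nm ex / 540 nm em | Times: 20 min reaction, room temperature, in the dark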
# Scp-1 inhibitor – inhibitors of human Scp-1 phosphatase; Q9GZU7; Recombinant Scp1, phosphopeptide, malachite green phosphate absorbance; inhibition, % at 20 µM; actives 0.88% (n = 340,000); AID 493091;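 active = inhibition above about 50% at 20 µM, limit read from the data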
#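 Material: truncated SCP-1 phosphatase (76-261aa) / Buffer or medium: 50 mM Tris acetate pH 5.5, 0.005% Tween-20, 10 mM MgCl2 / Compound dosing: one concentration, 20 µM, with 1.0% DMSO / Incubation: 45 min room-temperature reaction, 5 min colour, 30 min stabiliser / Detection: colorimetric free-phosphate detection, absorbance 630 nm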
# SUMO1-SIM PPI – modulators of human SUMO1-mediated protein-protein interactions; inhibition, % at 20 µM; SUMO1 binding to a labelled peptide, TR-FRET, 1 h; actives 0.33% (n = 360,000); in the data active = inhibition above about 37%
# Target sequence (P63165 whole entry, looked up): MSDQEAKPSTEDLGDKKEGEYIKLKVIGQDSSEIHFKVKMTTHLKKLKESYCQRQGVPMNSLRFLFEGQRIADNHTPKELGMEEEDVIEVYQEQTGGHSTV
# LMPTP inh – LMPTP (human) inhibition; actives 0.22% (n = 360,000); recombinant LMPTP-A, OMFP fluorogenic substrate, fluorescence intensity; P24666; AID 651560; inhibition, % at 20 µM;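 active = compounds that cut the enzyme signal by at least half of the control window in the single-dose screen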
#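 test system = LMPTP-A | amount = 0.625 nM LMPTP-A final | reagent = fluorogenic phosphatase substrate OMFP at 400 µM final | incubation = 50 min at room temperature | benchmarks = no-enzyme low control, uninhibited high control | medium = Bis-Tris pH 6.0, DTT, detergent | signal = fluorescence intensity of OMFP turnover product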
# DNMT1 inh – blocks human DNA methyltransferase DNMT1; DNMT1 molecular beacon, Hinp1I cleavage, fluorescence; inhibition (reported as % activation of signal), % at 10 µM; actives 0.83% (n = 360,000); in the data active = inhibition above about 50%
# DNMT1 confirm – confirmation of human DNMT1 inhibitors. DNMT1 molecular beacon HinP1I cleavage, fluorescence. shares compounds with DNMT1 inh. AID 602385. actives 8% (n = 2,300). inhibition, % at 10 µM;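 active = average inhibition of at least 30% in the single-concentration confirmation test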
# Beacon interf – beacon fluorescence artifact counter-screen | shares compounds with DNMT1 inh | DNMT1 molecular beacon spectral interference counterscreen, fluorescence 485/520 | activation (fluorescence interference), % at 10 µM | actives 1% (n = 2,300) | AID 602387;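 active = activation of at least 30% at 10 µM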;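 also: DNMT1 catalytic domain with a HinP1I cleavage step and a FAM/dabcyl DNA beacon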
# Hits are given with their value; - = inactive; . = no result given. Only some compounds are listed: those with a hit (about 1.7% of all), similar ones and a draw of the others.
SMILES,STEP inh,Scp-1 inhibitor,SUMO1-SIM PPI,LMPTP inh,DNMT1 inh,DNMT1 confirm,Beacon interf
O=c1oc2c(CN3CCCCC3)c(O)ccc2cc1-c1nc2ccccc2[nH]1,-,-,-,-,-,.,.
O=C(O)c1cc(-c2ccc(/C=C3\NC(=O)N(c4ccc(Cl)cc4)C3=O)o2)ccc1Cl,-,74,-,-,99,-,-
CC(=O)Nc1ccc(S(=O)(=O)N2CCN(c3cc(C)nc4ccccc34)CC2)cc1,-,-,-,-,-,.,.
C[C@H](NC(=O)c1cccc([N+](=O)[O-])c1)C(=O)OCC(=O)c1ccccc1Br,-,-,-,-,-,.,.
CCCCNC(=O)c1nc(C2CCN(S(=O)(=O)c3ccccc3)CC2)oc1-c1cccc(C(F)(F)F)c1,-,.,-,-,-,.,.
CCCNC(=O)C(Cc1ccc(I)cc1)NC(=O)c1ccc(C#N)cc1 (stereo not drawn),-,-,-,-,-,.,.
Cc1cccc(-c2nnc3n2N=C(c2ccc(Br)cc2)CS3)c1,.,-,.,.,.,.,.
CC(=O)N=c1c(C#N)cc2c(=O)n3ccccc3nc2n1CCCOC(C)C,-,-,-,-,-,.,.
Cc1occc1C(=O)NNC(=O)CN1C(=O)NC(C)(c2ccccc2)C1=O (stereo not drawn),-,-,-,-,-,.,.
Cn1c(-c2cccc(OCc3ccccc3)c2)nc2c1c(=O)[nH]c(=O)n2Cc1ccccc1,-,-,-,-,57,-,-
O=C(COC(=O)c1ccc(Br)o1)Nc1ncc([N+](=O)[O-])s1,-,-,-,-,71.2,-,-
Cc1ccc(C)c(N2CCN(S(=O)(=O)c3cc4c(cc3Cl)NC(=O)CO4)CC2)c1,-,-,-,-,-,.,.
Cc1[nH]n(C(N)=S)c(=O)c1N=Nc1cccc([N+](=O)[O-])c1C,-,-,-,-,-,.,.
Cc1sc(NC(=O)c2cc(-c3ccc(Cl)cc3)nc3ccccc23)c(C(N)=O)c1C,-,-,-,-,60.7,-,-
Cc1ccc(CN(C)C2CCN(C)CC2)cc1,-,-,-,-,-,.,.
COC(=O)[C@H](C)N1C/C=C\COc2c(Cl)cc(Cl)cc2S1(=O)=O,-,-,-,-,-,.,.
N#Cc1ccc(-c2ccccc2)nc1SCC(=O)c1cc2ccccc2oc1=O,-,-,-,-,69.5,-,-
Cc1ccc2nc(-c3ccccc3)c(-c3ccccc3)nc2c1,-,-,-,-,-,.,.
Cc1ccc(-n2cccc2/C=C2\C(=N)N3N=C(c4ccco4)SC3=NC2=O)cc1,63.2,97.4,103.8,-,87.2,-,-
O=[N+]([O-])c1ccc(Cl)c(NC(=S)N2CCCC2)c1,-,-,-,-,-,.,.
O=C(NCc1ccc2c(c1)OCO2)C1CCN(C(=O)Nc2ccc(Cl)cc2)CC1,-,-,-,-,75,-,-
Cc1[nH]n(-c2ccccc2)c(=O)c1C=Nc1ccc(S(=O)(=O)N=C(N)N)cc1,-,-,-,-,-,.,.
O=C(CCCN1C(=O)/C(=C/c2ccc3c(c2)OCO3)SC1=S)Nc1ccc(C(=O)O)cc1,-,-,-,-,-,.,.
COc1ccc(-c2c(C#Cc3ccc(N(C)C)cc3)c3ccccc3n2C)cc1,-,-,-,-,57.1,-,-
COc1ccc(C(=O)Nc2ccc(NC(=O)c3cccs3)cc2)cc1[N+](=O)[O-],-,-,-,-,-,-,-
SMILES,STEP inh,Scp-1 inhibitor,SUMO1-SIM PPI,LMPTP inh,DNMT1 inh,DNMT1 confirm,Beacon interf
Cc1ccc(-c2c(C#N)c(N)nc3c2CCCCC3)cc1,-,-,-,-,-,.,.
COc1ccccc1NC(=O)c1ccc(N)cc1,-,-,-,-,-,.,.
Cc1ccc(N(CC(=O)N2CCN(c3ccccc3F)CC2)S(=O)(=O)c2c(C)noc2C)cc1,-,-,-,-,-,.,.
Cc1ccccc1CN1CCN(CC(=O)NCc2ccccc2)CC1,-,-,-,-,-,.,.
Clc1ccc(-c2nnc3sc(-c4ccc(Br)o4)nn23)cc1,-,-,-,-,112,61,48
O=C1N/C(=C/c2ccc(Br)cc2)C(O)=C1C=NCc1ccccc1,-,-,-,-,62,-,-
O=C(N=Nc1c(O)[nH]c2ccc(Br)cc12)c1cc(-c2cccs2)nc2ccccc12,-,-,-,-,65,-,-
COC(=O)[C@H](C)NC(=O)c1cc2c(cn1)[nH]c1ccccc12,-,-,-,-,-,.,.
Cc1cccc(NC(=O)Cn2nnc(-c3ccc(CN4CCCC4)cc3)n2)c1C,-,-,-,-,-,.,.
CCOC(=O)c1c(C)[nH]c(C(=O)OCC(=O)N2CCc3ccccc32)c1C,-,-,-,-,62,-,-
CSc1nc(NCCOCCO)c2sc3nc(-c4ccco4)c4c(c3c2n1)CCC4,-,-,-,-,87.2,-,-
COc1ccccc1C#Cc1cnc2c(c1)C(=O)N([C@H](C)CO)C[C@H](C)[C@@H](CN(C)S(=O)(=O)c1cn(C)cn1)O2,-,.,-,-,100,-,-
O=C1C2CC=C(Cl)CC2C(=O)N1CCCCCCN1C(=O)C2CC=C(Cl)CC2C1=O (stereo not drawn),-,71,-,-,61,-,-
CC1(C(=O)NS(=O)(=O)Cc2ccccc2)CCN1C(=O)c1ccc(C2CCCCC2)cc1 (stereo not drawn),-,.,-,-,-,.,.
CCC(=O)Nc1c(C#N)c2nc3ccccc3nc2n1C1CCCCC1,-,-,72,-,94,-,-
CC(=O)c1ccc(NC(=S)N2CCN(CCN3C(=O)c4cccc5cccc(c45)C3=O)CC2)cc1,-,-,-,-,55,-,-
O=C(c1cccc(-n2cccc2)c1)N1CCN(S(=O)(=O)c2ccccc2)CC1,-,.,75.8,-,96.8,-,-
CC(C)C(=O)Nc1ccc(-c2nc3cccnc3o2)cc1,-,-,-,-,-,.,.
CCCCNC(=O)COC(=O)c1c2c(nc3ccccc13)/C(=C/c1cccs1)CC2,-,-,-,-,-,.,.
O=C1OC(c2cccs2)=N/C1=C/c1ccc(-c2cccc(C(=O)O)c2)o1,-,65.0,-,-,85.1,-,-
CCCCOc1cccc(C(=O)O)c1,-,-,-,-,-,.,.
CCOc1ccc(C(=O)NC2CCN(C(=O)Nc3ccc(F)cc3)CC2)cc1,-,-,-,-,-,.,.
O=C(Nc1cc(Cl)ccc1N1CCOCC1)c1ccncc1,-,-,-,-,80,-,-
COc1ccc(NC(=O)COC(=O)c2c3c(nc4ccccc24)CCCC3)cc1,-,-,-,-,54.6,-,-
CCC(C)NC(=O)C1(N2C(=O)c3ccccc3C2=O)CCCC1 (stereo not drawn),-,-,-,-,-,.,.
